ChEMBL document CHEMBL5252514, “Conopeptide-Derived κ-Opioid Agonists (Conorphins): Potent, Selective, and Metabolic Stable Dynorphin A Mimetics with Antinociceptive Properties” (J Med Chem, 2016)
The source made the active and inactive calls. No cut-off for these calls is given here. Where a SMILES comes first, the peptide text is derived from it.

Key:
[1] = Metabolic stability in Wistar rat plasma assessed as URRQ[CHA] formation by measuring relative abundance measuring after 60 mins by HPLC analysis relative to control; format: ADME, cell-free; details: 1 h
In short: (§1)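 Peptide at 1 mg/mL in sterile PBS pH 7.4 was mixed 1:1 with thawed, centrifuged Wistar rat plasma supernatant and incubated at 37°C in triplicate. Samples at 0, 1, 2, 3, 4, 6 and 24 h were quenched with acetonitrile and then 2% TFA/water, and analysed by HPLC with inline electrospray MS.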

[2] = Metabolic stability in Wistar rat plasma assessed as Q[CHA]CC formation by measuring relative abundance measuring after 60 mins by HPLC analysis relative to control; format: ADME, cell-free; details: 1 h; in short: as §1
[3] = target: T1, Kappa-type opioid receptor (Homo sapiens, UniProt P41145); experiment: Agonist activity at human kappa opioid receptor expressed in CHO-K1 cells assessed as ERK phosphorylation incubated for 2 hrs by Alphascreen surefire method; format: cell-based
In short: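 CHO-K1 cells transiently transfected with KOR plasmid, harvested 24 h later, plated at 50,000 cells/well and settled 24 h, then serum-starved 12 h. Ligands in serum-free medium applied 10 min at room temperature. Lysates read by AlphaScreen SureFire phospho-ERK1/2 after 2 h at 37 °C. Curves fitted by sigmoidal dose-response.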

Homo sapiens [4] = organism: Homo sapiens; experiment: Selectivity ratio, ratio of Ki for human KOR to Ki for human DOR
Homo sapiens [5] = organism: Homo sapiens; experiment: Selectivity ratio, ratio of Ki for human KOR to Ki for human NOP
[6] = Metabolic stability in Wistar rat plasma assessed as URR formation by measuring relative abundance measuring after 60 mins by HPLC analysis relative to control; format: ADME, cell-free; details: 1 h; in short: as §1
Homo sapiens [7] = organism: Homo sapiens; experiment: Selectivity ratio, ratio of Ki for human KOR to Ki for human MOR
[8] = Metabolic stability in Wistar rat plasma assessed as half life by HPLC analysis; format: ADME, cell-free; in short: as §1
[9] = target: T1, Kappa-type opioid receptor; experiment: Displacement of [3H]U69593 from human kappa opioid receptor expressed in CHO-K1 cells incubated for 1 hr by 1450 microbeta scintillation counter analysis; format: cell-based
In short: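 Membranes from transiently KOR-transfected CHO-K1 cells (~2 µg/well) used in SPA with 3H-U69,593 (1 nM). Competitor ranged 1 pM–10 µM in 50 mM Tris-HCl pH 7.4, 5 mM MgCl2, 0.1% BSA. Incubated 1 h at room temperature with shaking. Nonspecific binding defined with 10 µM dynorphin A. Sigmoidal dose-response fit; at least three independent experiments in triplicate.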

[10] = target: T1, Kappa-type opioid receptor; experiment: Agonist activity at human kappa opioid receptor expressed in CHO-K1 cells assessed as inhibition of forskolin-stimulated cAMP production incubated for 30 mins by LANCE cAMP assay; format: cell-based
In short: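 Transiently KOR-transfected CHO-K1 cells taken 24 h post-transfection, 3,000 cells/well in HBSS stimulation buffer (0.1% BSA, 0.5 mM IBMX, 5 mM HEPES, pH 7.4). Forskolin (1 µM final) and ligand added, then 30 min at RT. LANCE Eu-cAMP tracer/anti-cAMP TR-FRET read after 1 h at RT. Sigmoidal dose-response fit.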

[11] = Metabolic stability in Wistar rat plasma assessed as compound remaining measured after 24 hrs by HPLC analysis; format: ADME, cell-free; details: read-out: Stability; in short: as §1
[12] = Metabolic stability in Wistar rat plasma assessed as UrrQ[CHA][PEN]C formation by measuring relative abundance measuring after 3600 mins by HPLC analysis relative to control; format: ADME, cell-free; details: 60 h
[13] = Metabolic stability in Wistar rat plasma assessed as UrrQ[CHA] formation by measuring relative abundance measuring after 120 mins by HPLC analysis relative to control; format: ADME, cell-free; details: 2 h; in short: as §1
[14] = Metabolic stability in Wistar rat plasma assessed as UrrQ[CHA]CC formation by measuring relative abundance measuring after 120 mins by HPLC analysis relative to control; format: ADME, cell-free; details: 2 h; in short: as §1
[15] = Metabolic stability in Wistar rat plasma assessed as BzPrrQ[CHA][PEN]C formation by measuring relative abundance measuring after 3600 mins by HPLC analysis relative to control; format: ADME, cell-free; details: 60 h
Mus musculus [16] = experiment: Antinociceptive activity against C57BL/6 mouse assessed as inhibition of colonic nociceptor mechanosensitivity at 1 to 1000 nM, administered topically on colon mucosal surface for 28 days; format: functional, organism-based; details: dose 1-1000 nM, time 28.0 day
In short: (§2)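 Ex vivo single-unit extracellular recording of splanchnic colonic afferents from healthy C57BL/6 mice or CVH mice (28 days after TNBS, inflammation resolved). Baseline mechanosensitivity was measured with a 2 g von Frey probe applied 3 s to the receptive field, repeated 3–4 times 10 s apart. KOR agonist was applied to the mucosal surface for 5 min per concentration inside a small metal ring, then mechanosensitivity was re-tested.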

[17] = Metabolic stability in Wistar rat plasma assessed as BzPrrQ[CHA]CC formation by measuring relative abundance measuring after 360 mins by HPLC analysis relative to control; format: ADME, cell-free; details: 6 h; in short: as §1
Mus musculus [18] = experiment: Antinociceptive activity against C57BL/6 mouse model of TNBS induced chronic visceral hypersensitivity assessed as inhibition of colonic nociceptor mechanosensitivity at 1000 nM, administered topically on colon mucosal surface for 28 days in presence of norbinaltorphimine; format: functional, organism-based; details: time 28.0 day; in short: as §2
Mus musculus [19] = experiment: Antinociceptive activity against C57BL/6 mouse model of TNBS induced chronic visceral hypersensitivity assessed as inhibition of colonic nociceptor mechanosensitivity at 1000 nM, administered topically on colon mucosal surface for 28 days; format: functional, organism-based; details: time 28.0 day; in short: as §2

T1 sequence (P41145 whole entry): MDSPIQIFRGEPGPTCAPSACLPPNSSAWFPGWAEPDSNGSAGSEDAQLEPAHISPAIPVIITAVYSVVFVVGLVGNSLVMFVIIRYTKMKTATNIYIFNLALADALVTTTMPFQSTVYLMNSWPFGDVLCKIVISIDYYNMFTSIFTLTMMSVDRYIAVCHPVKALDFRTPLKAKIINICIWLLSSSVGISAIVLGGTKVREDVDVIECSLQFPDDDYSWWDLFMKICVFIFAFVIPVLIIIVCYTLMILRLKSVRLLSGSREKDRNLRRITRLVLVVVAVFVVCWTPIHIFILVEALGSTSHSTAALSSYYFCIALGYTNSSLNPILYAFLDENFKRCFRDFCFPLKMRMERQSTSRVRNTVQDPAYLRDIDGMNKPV

SMILES	EC50 [3] [nM]	Ratio Ki (Homo sapiens [4])	Ratio Ki (Homo sapiens [5])	Ratio Ki (Homo sapiens [7])	half-life [8] [h]	Ki [9] [nM]	EC50 [10] [nM]	also measured
N=C(N)NCCC[C@H](NC(=O)[C@@H]1CCC(=O)N1)C(=O)N[C@@H](CCCNC(=N)N)C(=O)N[C@@H](CCC(N)=O)C(=O)N[C@@H](CC1CCCCC1)C(=O)N[C@H]1CSSC[C@@H](C(N)=O)NC1=O	1580	> 10000	> 10000	> 10000	1.5	6.7	15.2	Activity [1]: 0.1; Activity [2]: 0.01; Activity [6]: 0.01
N=C(N)NCCC[C@@H](NC(=O)[C@@H](CCCNC(=N)N)NC(=O)[C@@H]1CCCN1C(=O)c1ccccc1)C(=O)N[C@@H](CCC(N)=O)C(=O)N[C@H](C(=O)N[C@H]1CSSC[C@@H](C(N)=O)NC1=O)C1CCCCC1	0.62	> 125000	> 125000	> 125000	20	0.48	0.39	
CC[C@H](C)[C@H](NC(=O)[C@H](CCC(N)=O)NC(=O)[C@H](CCCNC(=N)N)NC(=O)[C@H](CCCNC(=N)N)NC(=O)[C@@H]1CSSC[C@H](NC(=O)[C@@H](N)CC(N)=O)C(=O)N1)C(=O)N[C@H]1CSSC[C@@H](C(N)=O)NC1=O (HELM PEPTIDE1{N.C.C.R.R.Q.I.C.C.[am]}$PEPTIDE1,PEPTIDE1,2:R3-3:R3|PEPTIDE1,PEPTIDE1,8:R3-9:R3$$$V2.0)	9850	> 630	> 630	> 630	0.25	80	9450	
CC[C@H](C)[C@H](NC(=O)[C@H](CCC(N)=O)NC(=O)[C@H](CCCNC(=N)N)NC(=O)[C@H](CCCNC(=N)N)NC(=O)[C@@H]1CSSC[C@H](NC(=O)[C@@H]2CCC(=O)N2)C(=O)N1)C(=O)N[C@H]1CSSC[C@@H](C(N)=O)NC1=O (HELM PEPTIDE1{[Glp].C.C.R.R.Q.I.C.C.[am]}$PEPTIDE1,PEPTIDE1,2:R3-3:R3|PEPTIDE1,PEPTIDE1,8:R3-9:R3$$$V2.0)	5860	> 630	> 630	> 630	0.25	67.5	11.5	
CC1(C)SSC[C@@H](C(N)=O)NC(=O)[C@H]1NC(=O)[C@H](CC1CCCCC1)NC(=O)[C@H](CCC(N)=O)NC(=O)[C@@H](CCCNC(=N)N)NC(=O)[C@@H](CCCNC(=N)N)NC(=O)[C@@H]1CCC(=O)N1	450	> 1200	> 25000	> 39000		1.3	10.5	remaining at 24 h [11]: 100%; Activity [12]: 1
N=C(N)NCCC[C@@H](NC(=O)[C@@H]1CCC(=O)N1)C(=O)N[C@H](CCCNC(=N)N)C(=O)N[C@@H](CCC(N)=O)C(=O)N[C@@H](CC1CCCCC1)C(=O)N[C@H]1CSSC[C@@H](C(N)=O)NC1=O	1100	> 10000	> 10000	> 10000	6	3.9	12.6	Activity [13]: 0.1; Activity [14]: 1
N=C(N)NCCC[C@@H](NC(=O)[C@@H](CCCNC(=N)N)NC(=O)[C@@H]1CCCN1C(=O)c1ccc2ccccc2c1)C(=O)N[C@@H](CCC(N)=O)C(=O)N[C@@H](CC1CCCCC1)C(=O)N[C@H]1CSSC[C@@H](C(N)=O)NC1=O					0.5	0.07		
N=C(N)NCCC[C@H](NC(=O)[C@H](CCCNC(=N)N)NC(=O)[C@@H]1CSSC[C@H](NC(=O)[C@@H](N)CC(N)=O)C(=O)N1)C(=O)N[C@@H](CCC(N)=O)C(=O)N[C@@H](Cc1cccc2ccccc12)C(=O)N[C@H]1CSSC[C@@H](C(N)=O)NC1=O (HELM PEPTIDE1{N.C.C.R.R.Q.[O=C([C@H](Cc1cccc2ccccc12)N[*:1])[*:2]].C.C.[am]}$PEPTIDE1,PEPTIDE1,2:R3-3:R3|PEPTIDE1,PEPTIDE1,8:R3-9:R3$$$V2.0)					< 0.25	2.9		
CC1(C)SSC[C@@H](C(N)=O)NC(=O)[C@H]1NC(=O)[C@H](CC1CCCCC1)NC(=O)[C@H](CCC(N)=O)NC(=O)[C@@H](CCCNC(=N)N)NC(=O)[C@@H](CCCNC(=N)N)NC(=O)[C@@H]1CCCN1C(=O)c1ccccc1						1140		remaining at 24 h [11]: 95%; Activity [15]: 1
N=C(N)NCCC[C@@H](NC(=O)[C@@H]1Cc2ccccc2CN1)C(=O)N[C@H](CCCNC(=N)N)C(=O)N[C@@H](CCC(N)=O)C(=O)N[C@@H](CC1CCCCC1)C(=O)N[C@H]1CSSC[C@@H](C(N)=O)NC1=O					0.75	0.91		
N=C(N)NCCC[C@H](NC(=O)[C@@H](CCCNC(=N)N)NC(=O)[C@@H](CCCNC(=N)N)NC(=O)[C@@H]1CCCN1C(=O)c1ccccc1)C(=O)N[C@@H](CC1CCCCC1)C(=O)N[C@H]1CSSC[C@@H](C(N)=O)NC1=O					12	0.23		
N=C(N)NCCC[C@H](NC(=O)[C@@H]1CCC(=O)N1)C(=O)N[C@H](CCCNC(=N)N)C(=O)N[C@@H](CCC(N)=O)C(=O)N[C@@H](CC1CCCCC1)C(=O)N[C@H]1CSSC[C@@H](C(N)=O)NC1=O					20	16.1		
N=C(N)NCCC[C@@H](NC(=O)[C@@H](CCCNC(=N)N)NC(=O)[C@@H]1CCCN1C(=O)c1ccccc1)C(=O)N[C@@H](CCC(N)=O)C(=O)N[C@@H](CC1CCCCC1)C(=O)N[C@H]1CSSC[C@@H](C(N)=O)NC1=O	0.36	> 250000	> 45000	> 250000	4	0.25	0.41	inhibition (Mus musculus [16]): inactive; Activity [17]: 1; inhibition (Mus musculus [18]): inactive; inhibition (Mus musculus [19]): Dose-Dependent Effect
CC[C@H](C)[C@H](NC(=O)[C@H](CCC(N)=O)NC(=O)[C@H](CCCNC(=N)N)NC(=O)[C@H](CCCNC(=N)N)NC(=O)[C@@H]1CCC(=O)N1)C(=O)N[C@H]1CSSC[C@@H](C(N)=O)NC1=O (HELM PEPTIDE1{[Glp].R.R.Q.I.C.C.[am]}$PEPTIDE1,PEPTIDE1,6:R3-7:R3$$$V2.0)	7490	> 250	> 250	> 250	3	191	1.9	
N=C(N)NCCC[C@@H](NC(=O)c1cnc2ccccc2c1)C(=O)N[C@H](CCCNC(=N)N)C(=O)N[C@@H](CCC(N)=O)C(=O)N[C@@H](CC1CCCCC1)C(=O)N[C@H]1CSSC[C@@H](C(N)=O)NC1=O					0.75	0.71		
